Measured values taken from ChEMBL document CHEMBL1123718, “Analogues and derivatives of tenoxicam. 1. Synthesis and antiinflammatory activity of analogues with different residues on the ring nitrogen and the amide nitrogen” (1987).

What was measured:
Rattus norvegicus [1] = assay: Anti-inflammatory activity was assessed by estimating kaolin-induced edema in rat hind paw, by administering orally; assay type: functional; details: po
Summary of the method: (§1)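 Female Füllinsdorf albino rats (about 70 g) got 0.1 mL of 10% kaolin suspension s.c. into the right hind paw. Drug in 0.5% tragacanth was given po 0.5 h before and 3.5 h after kaolin. Paw diameter was measured, and edema inhibition was expressed as % of controls. A phenylbutazone 30 mg/kg po validation group ran in each set. ED30 came from group means graphically, or from logit analysis with 95% CI.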

Rattus norvegicus [2] = assay: Anti-inflammatory activity was assessed by estimating threshold pain response after oral administration to rats; assay type: functional
Summary of the method: (§2)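 Kaolin paw model in female Füllinsdorf rats (about 70 g): 0.1 mL of 10% kaolin s.c. into the right hind paw, with oral drug in 0.5% tragacanth at 0.5 h before and 3.5 h after. Pressure pain threshold was measured after kaolin, and its increase was expressed as % of controls. ED100 was read graphically from group means, or by logit analysis with 95% CI.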

Rattus norvegicus [3] = assay: Ulcerogenic potential was assessed in a rat model by the enhancement of stress-induced gastric mucosal lesions after oral administration; assay type: functional; details: Gastric mucosa
Summary of the method: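 Female Füllinsdorf albino rats (about 160 g) were starved 24 h and given drug po in 0.5% tragacanth. They then had 2 h cold-water stress (22.5 °C) and were sacrificed. Rats with macroscopic gastric mucosal erosions were counted. ED50 was defined as the dose giving lesions in 50% of animals and calculated by probit analysis with 95% CI.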

Rattus norvegicus [4] = assay: Anti-inflammatory activity was assessed by estimating kaolin-induced edema in rat hind paw, by administering orally;NE not effective up to 100 mg/kg; assay type: functional, organism-based; set-up: dose 100 mg/kg; summary of the method: as §1
Rattus norvegicus [5] = assay: Anti-inflammatory activity was assessed by estimating threshold pain response after oral administration to rats; NE not effective up to 100 mg/kg; assay type: functional, organism-based; set-up: dose 100 mg/kg; summary of the method: as §2
Rattus norvegicus [6] = assay: Anti-inflammatory activity was assessed by estimating threshold pain response after oral administration to rats; NE denotes not effective up to 100 mg/kg; assay type: functional, organism-based; set-up: dose 100 mg/kg; summary of the method: as §2
Rattus norvegicus [7] = assay: Anti-inflammatory activity was assessed by estimating kaolin-induced edema in rat hind paw, by administering orally;NE denotes not effective up to 100 mg/kg; assay type: functional, organism-based; set-up: dose 100 mg/kg; summary of the method: as §1
Rattus norvegicus [8] = assay: Anti-inflammatory activity was assessed by estimating threshold pain response after oral administration to rats;NE not effective up to 100 mg/kg; assay type: functional, organism-based; set-up: dose 100 mg/kg; summary of the method: as §2
Rattus norvegicus [9] = assay: Anti-inflammatory activity was assessed by estimating kaolin-induced edema in rat hind paw, by administering orally; NE not effective up to 100 mg/kg; assay type: functional, organism-based; set-up: dose 100 mg/kg; summary of the method: as §1
Rattus norvegicus [10] = assay: Anti-inflammatory activity was assessed by estimating kaolin-induced edema in rat ind paw, by administering orally; assay type: functional; details: po; summary of the method: as §1

## CN1C(C(=O)Nc2ccccn2)=C(O)c2sccc2S1(=O)=O [TENOXICAM]
Rattus norvegicus [1]
  ED30: 2.6 mg/kg
Rattus norvegicus [2]
  ED100: 5.3 mg/kg
Rattus norvegicus [3]
  ED50: 0.7 mg/kg

## CN1C(C(=O)Nc2ncccn2)=C(O)c2sccc2S1(=O)=O
Rattus norvegicus [4]
  ED30: No effect
Rattus norvegicus [5]
  ED100: No effect

## CN1C(C(=O)Nc2ccc(O)cc2)=C(O)c2sccc2S1(=O)=O
Rattus norvegicus [6]
  ED100: No effect
Rattus norvegicus [7]
  ED30: No effect

## Cc1cc(NC(=O)C2=C(O)c3sccc3S(=O)(=O)N2C)no1
Rattus norvegicus [1]
  ED30: 20 mg/kg
Rattus norvegicus [2]
  ED100: 24 mg/kg

## Cc1noc(NC(=O)C2=C(O)c3sccc3S(=O)(=O)N2C)c1C
Rattus norvegicus [4]
  ED30: No effect
Rattus norvegicus [8]
  ED100: No effect

## CN1C(C(=O)Nc2nccs2)=C(O)c2sccc2S1(=O)=O
Rattus norvegicus [1]
  ED30: 20 mg/kg
Rattus norvegicus [2]
  ED100: 14 mg/kg
Rattus norvegicus [3]
  ED50: 2.2 mg/kg

## CN1C(C(=O)Nc2ccccn2)=C(O)c2ccccc2S1(=O)=O [PIROXICAM]
Rattus norvegicus [1]
  ED30: 1.9 mg/kg
Rattus norvegicus [2]
  ED100: 4 mg/kg
Rattus norvegicus [3]
  ED50: 0.5 mg/kg

## CN1C(C(=O)Nc2cccc(Cl)c2)=C(O)c2sccc2S1(=O)=O
Rattus norvegicus [1]
  ED30: > 100 mg/kg
Rattus norvegicus [2]
  ED100: >100 mg/kg

## CCN1C(C(=O)Nc2ccccn2)=C(O)c2sccc2S1(=O)=O
Rattus norvegicus [4]
  ED30: No effect
Rattus norvegicus [2]
  ED100: 24 mg/kg

## Cc1cc(NC(=O)C2=C(O)c3sccc3S(=O)(=O)N2C)nc(C)n1
Rattus norvegicus [9]
  ED30: No effect
Rattus norvegicus [5]
  ED100: No effect

## Cc1cccc(NC(=O)C2=C(O)c3sccc3S(=O)(=O)N2C)n1
Rattus norvegicus [1]
  ED30: 30 mg/kg
Rattus norvegicus [2]
  ED100: 27.4 mg/kg
Rattus norvegicus [3]
  ED50: 0.5 mg/kg

## CN1C(C(=O)Nc2cnccn2)=C(O)c2sccc2S1(=O)=O
Rattus norvegicus [1]
  ED30: 70 mg/kg
Rattus norvegicus [2]
  ED100: 56 mg/kg
Rattus norvegicus [3]
  ED50: 1.8 mg/kg

## O=C(Nc1ccccn1)C1=C(O)c2sccc2S(=O)(=O)N1
Rattus norvegicus [1]
  ED30: > 100 mg/kg
Rattus norvegicus [2]
  ED100: >100 mg/kg

## CN1C(C(=O)Nc2ccccc2)=C(O)c2sccc2S1(=O)=O
Rattus norvegicus [1]
  ED30: > 100 mg/kg
Rattus norvegicus [2]
  ED100: 75 mg/kg

## CN1C(C(=O)Nc2ccncc2)=C(O)c2sccc2S1(=O)=O
Rattus norvegicus [6]
  ED100: No effect
Rattus norvegicus [7]
  ED30: No effect

## Cc1cccc(NC(=O)C2=C(O)c3sccc3S(=O)(=O)N2C)c1
Rattus norvegicus [1]
  ED30: 43.4 mg/kg
Rattus norvegicus [2]
  ED100: 3.9 mg/kg
Rattus norvegicus [3]
  ED50: 7 mg/kg

## CN1C(C(=O)Nc2cccnc2)=C(O)c2sccc2S1(=O)=O
Rattus norvegicus [10]
  ED30: 63.7 mg/kg
Rattus norvegicus [2]
  ED100: >100 mg/kg
Rattus norvegicus [3]
  ED50: 6.3 mg/kg
